FN deposition inh: inhibitors of fibronectin matrix deposition, primary screen, AH1F cells, Alexa488-fibronectin fluorescence, plate reader | AH1F fibroblasts, overnight | inhibition, % at 12.6 µM | 350,000 compounds, 0.086% hits | AID 743247, 2014;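 active = mean inhibition across replicates of 30% or more, regardless of how many single replicates reach that level; inconclusive = mean under 30% yet at least half of replicates reach 30%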;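 note: positive control wells lacked labelled fibronectin entirely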
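Material – AH1F fibroblast monolayer, labelled fibronectin deposition · Reagent – labelled fibronectin 24 nM · Timing – 1 h adhesion, overnight exposure · Measured by – fluorescence at 485 nm excitation, 525 nm emission · Read-out – inhibition of fibronectin deposition signal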
EBV LMP1 NFkB: EBV LMP1-driven NF-kappaB luciferase reporter inhibitors, primary screen, cell-based, luminescence, single point; LMP1-induced NF-kappaB luciferase reporter cells; inhibition, % at 12.5 µM; 350,000 compounds, 0.69% hits; in the data active = inhibition above about 41%; inconclusive = no clear call, values can overlap the other calls;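 note: 0% = neutral control wells and 100% = reference inhibitor control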
Shn3 inh set2: reduction of Shn3 3'UTR firefly luciferase signal, primary screen, Schnurri-3 inhibitor project, cell-based, Clone20 osteoblasts, set 2. Clone20 osteoblast Shn3 3'UTR firefly luciferase, 24 h. inhibition, % at 12.5 µM. 360,000 compounds, 0.52% hits. AID 588674, 2011;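 active = mean inhibition of at least 75% with every replicate also reaching 75%; inconclusive = mean inhibition at least 75% but some replicate below; inactive = mean inhibition below 75%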;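 note: 0% = median of neutral control wells and 100% = pilot-screen positive control compound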
aSyn UTR inh: MLPCN primary screen, SNCA 5' untranslated region | alpha-synuclein 5'UTR reporter, inhibitor activity | inhibition, % (tested at 7.5 µM) | 300,000 compounds, 0.82% hits | AID 1813, 2009; in the data active = inhibition above about 60%; inconclusive = no clear call, values can overlap the other calls;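 note: H4 neuroglioblastoma cells stably carrying SNCA 5'UTR luciferase fusion; 0% = DMSO wells and 100% = positive control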
PAX8 reporter: inhibitors of PAX8-driven TPO luciferase reporter, primary screen, RMG-I cells, single concentration. SteadyGlo, 24 h. inhibition, % at 12.6 µM. 360,000 compounds, 1.2% hits. AID 652154, 2013;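 active = mean replicate inhibition at least 60% with every replicate also reaching 60%; inconclusive = only one of the two criteria is met; inactive = mean below 60% and not all replicates reaching 60%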;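 note: luciferase light reporting Pax8 driven TPO promoter activity; plate controls were median of neutral control wells for no effect and mitoxantrone controls for full effect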
EWS-Fli block: EWS/Fli-driven NR0B1 reporter inhibitors, primary screen, A673 cells, NR0B1 luciferase, luminescence, MLPCN library; viability-normalised; inhibition, % at 12.6 µM; 350,000 compounds, 0.67% hits;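 active = mean inhibition of at least 50% after viability correction, with every replicate also passing that limit; inconclusive = mean reaches 50% but only one of two replicates passes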;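 note: firefly luciferase signal divided by Alamar Blue viability fluorescence both relative to DMSO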
The depositor's hits bear a star; ! = a repeat was not active. Most compounds without a hit are left out; they make up all but 2.1% or so of the library.

Results for O=C1C(Cl)=C(Nc2ccc(O)cc2)C(=O)c2ccccc21 ?
FN deposition inh: 19.7; EBV LMP1 NFkB: 61.4*; Shn3 inh set2: 91.8*; aSyn UTR inh: -59.2; PAX8 reporter: 48.5; EWS-Fli block: 57.3*

What do the screens show for `CC(=O)c1c(C)[nH]c(C(=O)OCC(=O)Nc2ccc(Cl)cc2[N+](=O)[O-])c1C`?
FN deposition inh: 6.3; EBV LMP1 NFkB: 22.9; Shn3 inh set2: 91.7*; aSyn UTR inh: -36.5; PAX8 reporter: 35.8; EWS-Fli block: 13.0

Results for C[C@H](CO)N1C[C@H](C)[C@H](CN(C)C(=O)Nc2cccc3ccccc23)OCCCC[C@H](C)Oc2ccc(N(C)C)cc2C1=O ?
PAX8 reporter: -18.0; EWS-Fli block: 66.7*

Results for CCOc1ccc(C(=O)C(CN2CCOCC2)c2ccccc2)cc1 (stereo unspecified) ?
FN deposition inh: 20.3; EBV LMP1 NFkB: 26.1; Shn3 inh set2: -2.5; aSyn UTR inh: -22.7; PAX8 reporter: 96.8*

What do the screens show for `O=C(CCN1C(=O)c2ccccc2S1(=O)=O)Nc1cc(Cl)ccc1Cl`?
FN deposition inh: -4.5; EBV LMP1 NFkB: 6.7; Shn3 inh set2: -6.9; aSyn UTR inh: -8.5; PAX8 reporter: -9.1; EWS-Fli block: -4.3

What do the screens show for `COc1ccccc1NC(=S)N(CCCN(C)C)Cc1cc2cc3c(cc2[nH]c1=O)OCO3`?
FN deposition inh: -0.5; EBV LMP1 NFkB: -8.9; Shn3 inh set2: 10.7; aSyn UTR inh: 5.6; PAX8 reporter: -9.5; EWS-Fli block: 12.4

Results for COCC(=O)Nc1ccc2c(c1)OC[C@@H](C)N(Cc1cncnc1)C[C@@H](C)[C@@H](OC)CN(C)C2=O ?
FN deposition inh: -6.6; EWS-Fli block: -1.1

Results for Cc1nc(C(=O)Nc2ccccc2)sc1C1(C)CC(c2cccnc2)=NO1 (stereo unspecified) ?
FN deposition inh: -1.6; EBV LMP1 NFkB: -12.5; Shn3 inh set2: -14.5; aSyn UTR inh: -111.1; PAX8 reporter: -45.8; EWS-Fli block: -100.5

How did O=C(Cc1ccccc1[N+](=O)[O-])NCC1(c2cccc3c2OCO3)OCCO1 do in these assays?
EBV LMP1 NFkB: 45.8*; Shn3 inh set2: -6.4; PAX8 reporter: -129.2; EWS-Fli block: -8.7

What do the screens show for `CCc1n[n+](CC(=O)c2ccccc2)c(N)s1`?
FN deposition inh: -2.4; EBV LMP1 NFkB: 52.1*; Shn3 inh set2: 23.0; PAX8 reporter: 30.4; EWS-Fli block: 59.5*

How did O=C1C=C(Nc2ccc(O)cc2)C(=O)c2ccccc21 do in these assays?
FN deposition inh: 47.2*; EBV LMP1 NFkB: 3.1; Shn3 inh set2: -38.9; aSyn UTR inh: 67.5*; PAX8 reporter: -25.3; EWS-Fli block: -76.5

Results for C[C@H](CO)N1C[C@H](C)[C@@H](CN(C)C(=O)NC2CCCC2)Oc2cc(C#Cc3ccc(F)cc3)ccc2S1(=O)=O ?
FN deposition inh: 3.6; EWS-Fli block: 12.3

What do the screens show for `O=C(/C=C/c1ccccc1)NCCc1ccc2c(c1)OCCO2`?
FN deposition inh: 4.0; EBV LMP1 NFkB: 3.7; Shn3 inh set2: -2.0; aSyn UTR inh: 10.6; PAX8 reporter: 69.4*; EWS-Fli block: -3.9

What do the screens show for `C[C@@H]1CCCCO[C@@H](CN(C)CC2CCCCC2)[C@H](C)CN([C@@H](C)CO)C(=O)c2cc(NC(=O)Nc3ccc(C(F)(F)F)cc3)ccc2O1`?
FN deposition inh: -11.9; PAX8 reporter: 17.2; EWS-Fli block: 76.2*

Results for COc1ccccc1C#Cc1cnc2c(c1)C(=O)N([C@@H](C)CO)C[C@H](C)[C@@H](CN(C)C(=O)c1ccc3c(c1)OCO3)O2 ?
FN deposition inh: -14.9; PAX8 reporter: 33.9; EWS-Fli block: -15.4

What do the screens show for `C[C@@H]1CN([C@H](C)CO)C(=O)c2cc(NC(=O)Nc3ccc(C(F)(F)F)cc3)ccc2O[C@@H](C)CCCCO[C@@H]1CN(C)C(=O)NC1CCCCC1`?
PAX8 reporter: 85.9*; EWS-Fli block: 2.2

Source: PubChem
